Series [1] relates to Brain. The series can be described thus: Drug level in APP51/16 transgenic mouse brain expressing human APP at 100 umol/kg, po administered twice at 3 hrs interval measured after 7 hrs of last dose. The settings on record: in vivo.
For series [2], the system named is Brain. The series can be described thus: Drug level in APP51/16 transgenic mouse brain expressing human APP at 30 umol/kg, iv after 5 hrs. The series is classed as ADME, organism-based. The settings on record: in vivo. The essentials: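 Single i.v. dose of 30 µmol/kg in APP51/16 transgenic mice (human APP, brain-specific promoter), sacrificed 5 h after dosing. Compound level measured in brain.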

Series [3] in a line: Drug level in C57BL/6 mouse brain at 30 umol/kg, iv after 5 hrs. The settings on record: read-out: Drug uptake. The series is classed as ADME, organism-based. The essentials:
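C57BL/6 mice, single i.v. dose of 30 µmol/kg. Compound levels in brain and plasma followed over 5 h; brain:plasma ratio from 5 min to 5 h.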

Series [4] is described as follows: in vivo. The settings on record: C57BL/6, mouse, brain/plasma, iv, 30 umol/kg.
For series [5], the system named is Brain. The series can be described thus: Drug level in APP51/16 transgenic mouse brain expressing human APP at 30 umol/kg, iv administered twice at 2 hrs interval measured after 3 hrs of last dose. As to conditions: in vivo.
Series [6] can be described thus: in vivo. As to conditions: C57BL/6, mouse, brain/plasma, iv, 30 umol/kg. The source holds these as a separate data set.

Drug uptake, concentration and Kp data for two compounds are collected here from ChEMBL document CHEMBL1151821, “Macrocyclic peptidomimetic beta-secretase (BACE-1) inhibitors with activity in vivo” (Bioorg Med Chem Lett, 2009).

Bounds are passed on as bounds.

In the case of `CC(C)c1ccc2c(c1)[C@@H](NC[C@@H](O)[C@@H]1C[C@H](C)CCCCCCCCC(=O)N(C)[C@@H](C)C(=O)N1)CC(C)(C)O2`, the Drug uptake in series [1] was 1.5 µmol/kg.

Turning to `CC(C)c1cccc(CNC[C@@H](O)[C@@H]2C[C@H](C)CCCCCCCCC(=O)N(C)[C@@H](C)C(=O)N2)c1`, the Drug uptake came to 1.3 µmol/kg in series [2] and 4.3 µmol/kg in series [5]. In addition, in series [3], the concentration at 5 h was greater than 1000 nM. The Kp at 5 min in series [4] was determined as 1.5. This compound also registered a Kp at 5 h in series [6] of 4.
